In the library only some 3.4% were active in any assay of this set; here they are far more common.
M1 antag: blocks human M1 muscarinic receptor; CHO-K1 hM1, Fluo-8 calcium fluorescence, ACh EC80 antagonist; AID 588852; 360,000 tested, 1.3% active; inhibition, % at 3 µM; P11229;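 active = percent inhibition above its own plate's cutoff, namely the mean of that plate's compound wells plus 3 SD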;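 note: peak over basal fluorescence ratio during 140 s after agonist addition; 0% = ACh EC80 plus DMSO and 100% = DMSO alone without agonist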
Target sequence (P11229 whole entry, looked up): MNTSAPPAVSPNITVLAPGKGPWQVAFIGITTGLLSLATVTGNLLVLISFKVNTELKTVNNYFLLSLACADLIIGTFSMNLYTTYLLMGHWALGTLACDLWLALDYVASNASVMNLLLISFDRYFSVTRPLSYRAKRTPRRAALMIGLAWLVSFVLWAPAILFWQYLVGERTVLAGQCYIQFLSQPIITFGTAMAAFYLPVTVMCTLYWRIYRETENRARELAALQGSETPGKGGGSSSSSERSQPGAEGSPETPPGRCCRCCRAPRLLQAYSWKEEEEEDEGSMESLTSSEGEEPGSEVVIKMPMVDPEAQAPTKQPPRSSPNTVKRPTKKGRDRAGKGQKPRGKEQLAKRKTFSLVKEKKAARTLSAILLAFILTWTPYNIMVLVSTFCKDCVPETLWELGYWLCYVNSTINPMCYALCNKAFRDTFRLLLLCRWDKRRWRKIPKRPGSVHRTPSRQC
TAAR1 antag: human TAAR1 antagonism; Q96RJ0; CHO RD-HGA16 TAAR1, Fluo-8 calcium fluorescence, antagonist; inhibition, % at 3 µM; 360,000 tested, 1.5% active;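 active = inhibition above a per-plate cutoff, the mean inhibition of test compounds on that plate plus 3 SD, cut at about 49% in these data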;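 note: 0% = DMSO plus EC80 beta-PEA response and 100% = DMSO alone without agonist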
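Material: CHO RD-HGA16 cells bearing hTAAR1; compound dosing: one-point dosing, 3 µM nominal final; schedule: dye loading 75 min at 37 °C, then 30 min room temperature; measured by: calcium fluorescence with Fluo-8; control set: vehicle and agonist controls; replication: n of 1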
CHRM1 PAM: positive allosteric modulators of human M1 muscarinic receptor; P11229; CHO-K1 hM1, Fluo-8 calcium fluorescence, ACh EC20; 0% = ACh EC20, 100% = maximal ACh; activation, % at 3 µM; 360,000 tested, 0.088% active; AID 588819; in the data active = activation above about 19%, passing the limit was not always enough
M1 ag: activates human CHRM1 receptor | 360,000 tested, 0.33% active | activation, % at 3 µM | CHO-K1 hM1, Fluo-8 calcium fluorescence, agonist mode; 0% DMSO, 100% acetylcholine EC100;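 active = activation above the run's mean compound activation plus 3 SD, cut at about 16% in these data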;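 note: peak over basal fluorescence ratio within a 140 s kinetic read after compound addition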
TAAR1 ag: human TAAR1 agonism; CHO RD-HGA16 TAAR1, Fluo-8 calcium fluorescence; vehicle wells 0%, saturating PEA agonist 100%; activation, % at 3 µM; 360,000 tested, 0.99% active; Q96RJ0; AID 624467;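 active = activation above the mean activation of all test compounds in the run plus 3 SD, cut at about 38% in these data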
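Signal – calcium-sensitive Fluo-8 signal, excitation 470-495, emission 515-575 nm · System – RD-HGA16 (CHO) cells co-expressing Gα16 and hTAAR1 · Incubation – 17-24 h seeding, 75 min 37 °C dye, 30 min RT · Compound dosing – 3 µM single concentration · Repeats – no replicates (n 1)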
TAAR1 nonsel count: nonselective antagonist in TAAR1 antagonist counter-screen | shares compounds with TAAR1 antag | counterscreen cell line, calcium fluorescence, antagonist mode | inhibition, % at 3 µM | 2,400 tested, 77% active | AID 651780; in the data active = inhibition above about 22%;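 note: CHO-Ga16 host cells stimulated with ATP at an EC80 level; 0% = agonist EC80 plus vehicle and 100% = vehicle without agonist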
TAAR1 ant conf: human TAAR1 antagonism, confirmed; shares compounds with TAAR1 antag; TAAR1-expressing cells, fluorescence antagonist read-out; 2,400 tested, 40% active; inhibition, % at 3 µM; in the data active = inhibition above about 49%;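 note: CHO-Ga16 host cells challenged with agonist PEA near its EC80; 0% = agonist at EC80 plus vehicle and 100% = vehicle with no agonist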
Ga16 ag counter: nonselective Ga16 agonist in TAAR1 antagonist counter-screen; shares compounds with TAAR1 antag; Ga16-expressing cells, calcium fluorescence, agonist counterscreen; activation, % at 3 µM; 2,400 tested, 18% active; AID 651953; in the data active = activation above about 12%;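 note: 0% = vehicle wells and 100% = saturating stimulus response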
TAAR1 ag count: counter-screen for human TAAR1 antagonists: TAAR1 agonists | hTAAR1 cell line, fluorescence activation, agonist mode | 2,400 tested, 2% active | AID 651955 | shares compounds with TAAR1 antag | activation, % at 3 µM; in the data active = activation above about 37%;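 note: CHO cells stably expressing TAAR1 with calcium dye readout; 0% = DMSO vehicle and 100% = full agonist response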
* marks the source's active call; other numbers are inactive results.

`Cc1ccc(/C=N/NC(=O)CSc2nnc(-c3ccc(Cl)cc3)n2-c2ccccc2)o1` gave M1 antag 13, TAAR1 antag 58*, CHRM1 PAM -6, M1 ag -2, TAAR1 ag 12, TAAR1 nonsel count 26*, TAAR1 ant conf 45, Ga16 ag counter 7 and TAAR1 ag count 5.
Screening CCCCNC(=O)C1C(c2ccc(C(F)(F)F)cc2)=Nc2ccccc2N1C(=O)c1ccc2nc(C)[nH]c2c1 (stereo unspecified) returned TAAR1 antag -3 and TAAR1 ag 0.
Screening Cc1ccc(CNC(=O)c2ccccc2SCC(=O)NCC2CCCCC2)cc1 returned M1 antag 15, TAAR1 antag 63*, CHRM1 PAM -10, M1 ag 0, TAAR1 ag 12, TAAR1 nonsel count 26*, TAAR1 ant conf 45, Ga16 ag counter 9 and TAAR1 ag count 7.
O=C(NCCc1c[nH]c2ccccc12)OC1CC2CC1[C@H]1CCCCN1C2=O (stereo partly specified) was read as TAAR1 antag 9 and TAAR1 ag 0.
Cc1cccnc1C(NC(=O)C1CCN(Cc2ccc(Oc3ccccc3)cc2)CC1)c1ccc(F)cc1 (stereo unspecified) was read as M1 antag 16, TAAR1 antag 41, CHRM1 PAM -16, M1 ag -9 and TAAR1 ag -2.
`COCCNC(=O)c1cccc2c(-c3cccc(C(N)=O)c3)coc12` gave M1 antag 4, TAAR1 antag -20, CHRM1 PAM -4, M1 ag -1 and TAAR1 ag 0.
NC(=Nc1c([N+](=O)[O-])cnc2ccccc12)N1CCOCC1 was read as M1 antag -1, TAAR1 antag -17, CHRM1 PAM 3, M1 ag -4 and TAAR1 ag 1.
`Cc1ccc(C)c(N2CCN(C(=O)c3ccc(CS(=O)(=O)c4ccccc4C)o3)CC2)c1` gave M1 antag 18, TAAR1 antag 64*, CHRM1 PAM -4, M1 ag -1, TAAR1 ag 16, TAAR1 nonsel count 37*, TAAR1 ant conf 51*, Ga16 ag counter 7 and TAAR1 ag count 6.
Screening CC(C)(C)c1ccc(OCc2ccc(C(=O)N/N=C/c3ccc([N+](=O)[O-])cc3)o2)cc1 returned M1 antag -17, TAAR1 antag 53*, CHRM1 PAM 5, M1 ag -3, TAAR1 ag 13, TAAR1 nonsel count 31*, TAAR1 ant conf 44, Ga16 ag counter 5 and TAAR1 ag count 8.
For COc1ccc(S(=O)(=O)N2CCCc3nc(C)c(C)cc32)cc1 the results were TAAR1 antag -5 and TAAR1 ag -1.
COc1ccc(CC(=O)NNC(=O)c2cc(Cl)ccc2OC)cc1 was read as M1 antag -12, TAAR1 antag -16, CHRM1 PAM 11, M1 ag 3 and TAAR1 ag 5.
Screening CN(C)S(=O)(=O)c1cccc(NC(=O)COc2ccccc2C(=O)Nc2ccccc2)c1 returned M1 antag 41*, TAAR1 antag 72*, CHRM1 PAM -23, M1 ag 2, TAAR1 ag 24, TAAR1 nonsel count 53*, TAAR1 ant conf 65*, Ga16 ag counter 14* and TAAR1 ag count 12.
C[C@H](O)[C@@H]1C(=O)N2CCc3c([nH]c4c(-c5ccc6c(c5)OCO6)cccc34)[C@@H]2C[C@@H]1N(C)C(=O)Nc1ccccc1 was read as TAAR1 antag 24 and TAAR1 ag 4.
`COc1ccc(NC(=O)c2cc(-c3ccc(C)o3)nc3ccccc23)c(OC)c1` gave M1 antag 22, TAAR1 antag 75*, CHRM1 PAM -8, M1 ag -3, TAAR1 ag 7, TAAR1 nonsel count 33*, TAAR1 ant conf 46, Ga16 ag counter 9 and TAAR1 ag count 6.
For COc1ccc(CNC(=O)CN(Cc2ccc(Cl)cc2)S(=O)(=O)c2ccccc2)cc1 the results were M1 antag 2, TAAR1 antag 29, CHRM1 PAM -4, M1 ag -5 and TAAR1 ag 22.
`COc1ccc(C(=O)N2N=C(c3ccc(NS(C)(=O)=O)cc3)CC2c2cccs2)cc1` (stereo unspecified) gave M1 antag 22, TAAR1 antag 59*, CHRM1 PAM -8, M1 ag -3, TAAR1 ag 16, TAAR1 nonsel count 30*, TAAR1 ant conf 45, Ga16 ag counter 10 and TAAR1 ag count 11.
For O=C(COc1cccc2cccnc12)N/N=C/c1cccn1-c1ccc(F)cc1 the results were M1 antag 13, TAAR1 antag 53*, CHRM1 PAM -10, M1 ag -3, TAAR1 ag 18, TAAR1 nonsel count 25*, TAAR1 ant conf 48, Ga16 ag counter 7 and TAAR1 ag count 4.
Screening COc1cc(C(O)c2nc(-c3cccc4cccnc34)cs2)ccc1F (stereo unspecified) returned M1 antag -22, TAAR1 antag 5, CHRM1 PAM 4, M1 ag 1 and TAAR1 ag 2.
C=CCC[C@H](Cc1ccc(F)cc1)C(=O)OC[C@H](Cc1c[nH]c2ccccc12)NC(=O)[C@H](CC=C)CC(=O)N[C@H](CO)Cc1ccccc1 was read as M1 antag -2, TAAR1 antag 0, CHRM1 PAM 2, M1 ag -5 and TAAR1 ag 0.
For COc1ccccc1NS(=O)(=O)c1cc([N+](=O)[O-])ccc1N/N=C/c1c(C)[nH]c2ccccc12 the results were M1 antag 8, TAAR1 antag 58*, CHRM1 PAM 0, M1 ag 5, TAAR1 ag 33, TAAR1 nonsel count 47*, TAAR1 ant conf 46, Ga16 ag counter 16* and TAAR1 ag count 9.
`Cc1cc2cc(CCNC(=O)C(C)C)c(=O)[nH]c2cc1C` gave M1 antag -6, TAAR1 antag -13, CHRM1 PAM 7, M1 ag -1 and TAAR1 ag 6.
O=C(CCSCc1cccc(F)c1)NCCc1ccccc1 was read as M1 antag 2, TAAR1 antag 56*, CHRM1 PAM 5, M1 ag -2, TAAR1 ag 19, TAAR1 nonsel count 4, TAAR1 ant conf 69*, Ga16 ag counter 7 and TAAR1 ag count 26.

Screens deposited in PubChem BioAssay by The Scripps Research Institute Molecular Screening Center.
